≈ marks a conversion by molar mass, not a printed value.
Experiments:
Staphylococcus aureus [1] = assay: Antimicrobial activity against linezolid-susceptible Staphylococcus aureus NRS384 infected in THP1 cells after 24 hrs; assay type: functional, organism-based; details: NRS384, THP-1, 24 h
Outline: (§1)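 Bacteria were phagocytosed by human THP-1 macrophage-like cells, then exposed to a range of drug concentrations for a fixed time: 24 h for S. aureus, S. epidermidis and L. monocytogenes, 48 h for L. pneumophila. Change in CFU versus the initial inoculum was fitted with a sigmoidal curve to give Emin, Emax (relative maximal efficacy), EC50 and static concentration (Cs).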

Staphylococcus aureus [2] = assay: Antimicrobial activity against linezolid-susceptible Staphylococcus aureus ATCC 25923 infected in THP1 cells after 24 hrs; assay type: functional, organism-based; details: ATCC 25923, THP-1, 24 h; outline: as §1
Staphylococcus aureus [3] = assay: Antimicrobial activity against Staphylococcus aureus infected in THP1 cells after 24 hrs; assay type: functional, organism-based; details: THP-1, 24 h; outline: as §1
Staphylococcus aureus [4] = assay: Antimicrobial activity against linezolid-susceptible Staphylococcus aureus ATCC 33591 infected in THP1 cells assessed as log reduction in bacterial count after 24 hrs; assay type: functional, THP-1; outline: as §1
Staphylococcus aureus [5] = assay: Bacteriostatic activity against linezolid-resistant Staphylococcus aureus SA040L infected in THP1 cells after 24 hrs; assay type: functional, THP-1
Outline: (§2)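 Human THP-1 myelomonocytic (macrophage-like) cells infected with S. aureus, then exposed 24 h to a range of antibiotic concentrations. CFU change was measured against the initial inoculum. A sigmoidal dose-response curve was fitted to give Emin, Emax and EC50, and the apparent static concentration (Cs) was taken from the fit.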

Staphylococcus aureus [6] = assay: Antimicrobial activity against linezolid-susceptible Staphylococcus aureus NRS18 infected in THP1 cells after 24 hrs; assay type: functional, organism-based; details: NRS18, THP-1, 24 h; outline: as §1
Staphylococcus aureus [7] = assay: Antimicrobial activity against linezolid-susceptible Staphylococcus aureus NRS384 infected in THP1 cells assessed as log reduction in bacterial count after 24 hrs; assay type: functional, THP-1; outline: as §1
Staphylococcus aureus [8] = assay: Antimicrobial activity against linezolid-resistant Staphylococcus aureus SA238L infected in THP1 cells assessed as log reduction in bacterial count after 24 hrs; assay type: functional, THP-1; outline: as §1
Legionella pneumophila [9] = assay: Antimicrobial activity against Legionella pneumophila ATCC 33153 infected in THP1 cells after 48hrs; assay type: functional, organism-based; details: ATCC 33153, THP-1, 48 h; outline: as §1
Staphylococcus aureus [10] = assay: Bacteriostatic activity against linezolid-susceptible Staphylococcus aureus SA040 infected in THP1 cells after 24 hrs; assay type: functional, THP-1; outline: as §2
Staphylococcus aureus [11] = assay: Antimicrobial activity against linezolid resistant methicillin-susceptible Staphylococcus aureus SA040L after 24 hrs; assay type: functional
Legionella pneumophila [12] = assay: Antimicrobial activity against Legionella pneumophila ATCC 33153 after 48 hrs; assay type: functional; details: ATCC 33153, 48 h
Staphylococcus aureus [13] = assay: Bacteriostatic activity against Staphylococcus aureus infected in THP1 cells after 24 hrs; assay type: functional, THP-1; outline: as §1
Staphylococcus aureus [14] = assay: Bacteriostatic activity against linezolid-susceptible Staphylococcus aureus ATCC 25923 infected in THP1 cells after 24 hrs; assay type: functional, THP-1; outline: as §2
Staphylococcus aureus [15] = assay: Antimicrobial activity against linezolid-susceptible Staphylococcus aureus SA238 infected in THP1 cells at pH 7.4 after 24 hrs; assay type: functional, organism-based; details: SA238, THP-1, 24 h
Listeria monocytogenes [16] = assay: Bacteriostatic activity against Listeria monocytogenes EGD infected in THP1 cells after 24 hrs; assay type: functional, THP-1; outline: as §1
[17] = test system: Staphylococcus epidermidis; assay: Antimicrobial activity against Staphylococcus epidermidis SA362 after 24 hrs; assay type: functional; details: SA362, 24 h
Staphylococcus aureus [18] = assay: Antimicrobial activity against linezolid-susceptible Staphylococcus aureus ATCC 33591 infected in THP1 cells after 24 hrs; assay type: functional, organism-based; details: ATCC 33591, THP-1, 24 h; outline: as §1
Staphylococcus aureus [19] = assay: Antimicrobial activity against linezolid-susceptible Staphylococcus aureus ATCC 25923 infected in THP1 cells assessed as log reduction in bacterial count after 24 hrs; assay type: functional, THP-1; outline: as §1
Staphylococcus aureus [20] = assay: Antimicrobial activity against linezolid-susceptible Staphylococcus aureus SA238 after 24 hrs; assay type: functional, organism-based; details: SA238, 24 h
[21] = test system: Staphylococcus epidermidis; assay: Antimicrobial activity against Staphylococcus epidermidis infected in THP1 cells after 24 hrs; assay type: functional, organism-based; details: THP-1, 24 h; outline: as §1
Staphylococcus aureus [22] = assay: Antimicrobial activity against linezolid-susceptible Staphylococcus aureus SA040 infected in THP1 cells after 24 hrs; assay type: functional, organism-based; details: SA040, THP-1, 24 h; outline: as §1
[23] = test system: Staphylococcus epidermidis; assay: Bacteriostatic activity against Staphylococcus epidermidis infected in THP1 cells after 24 hrs; assay type: functional, THP-1; outline: as §1
Staphylococcus aureus [24] = assay: Antimicrobial activity against linezolid-susceptible Staphylococcus aureus SA238 infected in THP-1 cells at pH 5.5 after 24 hrs; assay type: functional, organism-based; details: SA238, THP-1, 24 h
Staphylococcus aureus [25] = assay: Bacteriostatic activity against linezolid-susceptible Staphylococcus aureus SA238 after 24 hrs; assay type: functional
Outline: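 Extracellular concentration-response in Mueller-Hinton broth over 24 h. Change in CFU was fitted to a sigmoidal function, and the apparent static concentration (Cs) was derived from the fit.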

Staphylococcus aureus [26] = assay: Bacteriostatic activity against linezolid-susceptible Staphylococcus aureus NRS384 infected in THP1 cells after 24 hrs; assay type: functional, THP-1; outline: as §2
Staphylococcus aureus [27] = assay: Antimicrobial activity against linezolid-susceptible Staphylococcus aureus SA238 infected in THP1 cells assessed as log reduction in bacterial count after 24 hrs; assay type: functional, THP-1; outline: as §1
Staphylococcus aureus [28] = assay: Bacteriostatic activity against linezolid-resistant Staphylococcus aureus SA238L infected in THP1 cells after 24 hrs; assay type: functional, THP-1; outline: as §2
Staphylococcus aureus [29] = assay: Bacteriostatic activity against linezolid-susceptible Staphylococcus aureus ATCC 33591 infected in THP1 cells after 24 hrs; assay type: functional, THP-1; outline: as §2
Staphylococcus aureus [30] = assay: Antimicrobial activity against linezolid-susceptible Staphylococcus aureus NRS18 infected in THP1 cells assessed as log reduction in bacterial count after 24 hrs; assay type: functional, THP-1; outline: as §1
Staphylococcus aureus [31] = assay: Antimicrobial activity against hospital acquired methicillin-resistant Staphylococcus aureus ATCC 33591 after 24 hrs; assay type: functional; details: ATCC 33591, 24 h
Staphylococcus aureus [32] = assay: Bacteriostatic activity against linezolid-susceptible Staphylococcus aureus NRS18 infected in THP1 cells after 24 hrs; assay type: functional, THP-1; outline: as §2
Staphylococcus aureus [33] = assay: Antimicrobial activity against linezolid-resistant Staphylococcus aureus SA040L infected in THP1 cells assessed as log reduction in bacterial count after 24 hrs; assay type: functional, THP-1; outline: as §1
Staphylococcus aureus [34] = assay: Antimicrobial activity against hospital acquired methicillin-resistant, vancomycin resistant Staphylococcus aureus VRS1 after 24 hrs; assay type: functional; details: VRS1, 24 h
Staphylococcus aureus [35] = assay: Antimicrobial activity against Linezolid resistant hospital acquired methicillin-resistant Staphylococcus aureus SA238L after 24 hrs; assay type: functional
Staphylococcus aureus [36] = assay: Antimicrobial activity against linezolid-susceptible Staphylococcus aureus SA238 infected in THP1 cells after 24 hrs; assay type: functional, organism-based; details: SA238, THP-1, 24 h; outline: as §1
Listeria monocytogenes [37] = assay: Antimicrobial activity against Listeria monocytogenes EGD after 24 hrs; assay type: functional
Staphylococcus aureus [38] = assay: Antimicrobial activity against hospital acquired methicillin-resistant, vancomycin resistant Staphylococcus aureus VRS2 after 24 hrs; assay type: functional; details: VRS2, 24 h
Legionella pneumophila [39] = assay: Bacteriostatic activity against Legionella pneumophila ATCC 33153 infected in THP1 cells after 48hrs; assay type: functional, THP-1; outline: as §1
Staphylococcus aureus [40] = assay: Antimicrobial activity against linezolid-susceptible Staphylococcus aureus SA040 infected in THP1 cells assessed as log reduction in bacterial count after 24 hrs; assay type: functional, THP-1; outline: as §1
Staphylococcus aureus [41] = assay: Antimicrobial activity against linezolid-resistant Staphylococcus aureus SA040L infected in THP1 cells after 24 hrs; assay type: functional, organism-based; details: THP-1, 24 h; outline: as §1
Staphylococcus aureus [42] = assay: Bacteriostatic activity against linezolid-susceptible Staphylococcus aureus SA238 infected in THP1 cells at pH 7.4 after 24 hrs; assay type: functional, THP-1
Staphylococcus aureus [43] = assay: Bacteriostatic activity against linezolid-susceptible Staphylococcus aureus SA238 infected in THP1 cells after 24 hrs; assay type: functional, THP-1; outline: as §2
Staphylococcus aureus [44] = assay: Antimicrobial activity against linezolid-resistant Staphylococcus aureus SA238L infected in THP1 cells after 24 hrs; assay type: functional, organism-based; details: THP-1, 24 h; outline: as §1
Listeria monocytogenes [45] = assay: Antimicrobial activity against Listeria monocytogenes infected in THP1 cells after 24 hrs; assay type: functional, organism-based; details: THP-1, 24 h; outline: as §1
Staphylococcus aureus [46] = assay: Bacteriostatic activity against linezolid-susceptible Staphylococcus aureus SA238 infected in THP1 cells at pH 5.5 after 24 hrs; assay type: functional, THP-1

Compound `CC(=O)NC[C@H]1CN(c2ccc(N3CCOCC3)c(F)c2)C(=O)O1` [LINEZOLID] has an EC50 (Staphylococcus aureus [1]) of 0.4 µg/mL (≈ 1.19 µM), an EC50 (Staphylococcus aureus [2]) of 0.63 µg/mL (≈ 1.87 µM) and an EC50 (Staphylococcus aureus [3]) of 0.63 µg/mL (≈ 1.87 µM). The log10cfu (Staphylococcus aureus [4]) was -0.39, the Activity (Staphylococcus aureus [5]) was 10.15 mg/L and the EC50 (Staphylococcus aureus [6]) was 0.84 µg/mL (≈ 2.49 µM). It also gave a log10cfu (Staphylococcus aureus [7]) of -0.41, a log10cfu (Staphylococcus aureus [8]) of 0.27 and an EC50 (Legionella pneumophila [9]) of 8.45 µg/mL (≈ 25 µM). It also gave an Activity (Staphylococcus aureus [10]) of 1.59 mg/L, an MIC (Staphylococcus aureus [11]) of 16 µg/mL (≈ 47.4 µM) and an MIC (Legionella pneumophila [12]) of 4 µg/mL (≈ 11.9 µM). It also gave an Activity (Staphylococcus aureus [13]) of 4.27 mg/L, an Activity (Staphylococcus aureus [14]) of 4.27 mg/L and an EC50 (Staphylococcus aureus [15]) of 0.35 µg/mL (≈ 1.04 µM). It also gave an Activity (Listeria monocytogenes [16]) of 5.47 mg/L, an MIC [17] of 1 µg/mL (≈ 2.96 µM) and an EC50 (Staphylococcus aureus [18]) of 0.47 µg/mL (≈ 1.39 µM). For the same compound, the log10cfu (Staphylococcus aureus [19]) was -0.37, the EC50 (Staphylococcus aureus [20]) was 0.7 µg/mL (≈ 2.07 µM) and the EC50 [21] was 2.99 µg/mL (≈ 8.86 µM). It also gave an EC50 (Staphylococcus aureus [22]) of 0.63 µg/mL (≈ 1.87 µM), an Activity [23] of 0.49 mg/L and an EC50 (Staphylococcus aureus [24]) of 0.18 µg/mL (≈ 0.534 µM). For the same compound, the Activity (Staphylococcus aureus [25]) was 4.55 mg/L, the Activity (Staphylococcus aureus [26]) was 2.3 mg/L and the log10cfu (Staphylococcus aureus [27]) was -0.42. The Activity (Staphylococcus aureus [28]) was greater than 100 mg/L, the Activity (Staphylococcus aureus [29]) was 2.95 mg/L and the log10cfu (Staphylococcus aureus [30]) was -0.69. It also gave an MIC (Staphylococcus aureus [31]) of 1 µg/mL (≈ 2.96 µM), an Activity (Staphylococcus aureus [32]) of 2.77 mg/L and a log10cfu (Staphylococcus aureus [33]) of -0.69. The MIC (Staphylococcus aureus [34]) was 1 µg/mL (≈ 2.96 µM), the MIC (Staphylococcus aureus [35]) was 16 µg/mL (≈ 47.4 µM) and the EC50 (Staphylococcus aureus [36]) was 0.7 µg/mL (≈ 2.07 µM). The MIC (Listeria monocytogenes [37]) was 1 µg/mL (≈ 2.96 µM), the MIC (Staphylococcus aureus [38]) was 1 µg/mL (≈ 2.96 µM) and the Activity (Legionella pneumophila [39]) was 5.14 mg/L. The log10cfu (Staphylococcus aureus [40]) was -0.91, the EC50 (Staphylococcus aureus [41]) was 2.78 µg/mL (≈ 8.24 µM) and the Activity (Staphylococcus aureus [42]) was 2.26 mg/L. It also gave an Activity (Staphylococcus aureus [43]) of 4.55 mg/L, an EC50 (Staphylococcus aureus [44]) of 0.29 µg/mL (≈ 0.86 µM) and an EC50 (Listeria monocytogenes [45]) of 0.62 µg/mL (≈ 1.84 µM). For the same compound, the Activity (Staphylococcus aureus [46]) was 1.09 mg/L.

— ChEMBL document CHEMBL1275591, “Cellular pharmacodynamics of the novel biaryloxazolidinone radezolid: studies with infected phagocytic and nonphagocytic cells, using Staphylococcus aureus, Staphylococcus epidermidis, Listeria monocytogenes, and Legionella pneumophila” (Antimicrob Agents Chemother, 2010)
